Compounds with a hit are over-represented: about 3.1% of the library has one in this group of screens.
MBD2 DNA inh: inhibitors of MBD2 binding to methylated DNA, primary screen, biochemical, TR-FRET, DNA-binding domain, human | MBD2 binding to methylated oligonucleotide | inhibition, % at 4.4 µM | 0.31% of 370,000 active | AID 686964, 2013; in the data active means inhibition above about 13%
UHRF1 MBD2 ctr: UHRF1 methylated DNA binding inhibitors, primary screen, counter-screen for MBD2 inhibitor project, biochemical, TR-FRET, human UHRF1, single concentration | 0.75% of 370,000 active | AID 687016, 2013 | inhibition, % at 4.4 µM | E3 ubiquitin-protein ligase UHRF1 (Homo sapiens), Q96T88 | UHRF1 binding to methylated oligo; in the data active means inhibition above about 21%;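 further: UHRF1 SRA domain binding a hemimethylated CpG hairpin DNA probe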
LEDGF integ inh: blockers of LEDGF/p75-dependent integrase strand transfer – biochemical, TR-FRET, high throughput, primary screen | HIV-1 integrase (with human LEDGF/p75) | AID 743269, 2014 | 0.64% of 370,000 active | TR-FRET IN-LEDGF/p75 DNA integration, Eu/Cy5 | inhibition, % at 3.7 µM;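 active means inhibition above the screen-wide mean plus 3 SD, cut at about 13% in these data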;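 further: signal is the Cy5 over europium emission ratio at 671 and 618 nm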
RBBP9 inh: human RBBP9 inhibitors, primary screen, biochemical, fluorescence polarization, FP-Rh probe, HTS | recombinant RBBP9 | inhibition, % at 7.94 µM | 0.2% of 220,000 active | AID 1515, 2009;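 active means inhibition above the campaign mean of all tested compounds plus 3 SD, cut at about 14% in these data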
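Measured by: FP readout at 525/598 nm; material: recombinant human RBBP9; also added: Serine-hydrolase probe FP-Rh, 375 nM pre-mixing; medium: Tris buffer pH 8.0, NaCl, Pluronic; replication: one well per compound; doses: one concentration, 7.94 µM nominal, 0.794% DMSO; timing: preincubation 30 min plus labeling 45 min at 25 °C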
ABHD5-PLIN5 inh: ABHD5-PLIN5 interaction inhibitors, primary screen, cell lysate, split luciferase complementation, luminescence. Perilipin-5 (Homo sapiens) + 1-acylglycerol-3-phosphate O-acyltransferase ABHD5 (Homo …. Split G. princeps luciferase complementation, 4 h. AID 602281, 2012. inhibition, % at 4 µM. 0.78% of 360,000 active;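 active means inhibition above the mean inhibition across every tested compound plus 3 SD, cut at about 22% in these data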
PRMT1 inh: PRMT1 methyltransferase inhibitors, primary screen, biochemical, fluorescence polarization | recombinant PRMT1, activity-based probe fluorescence polarization | inhibition, % at 2.79 µM | 1.3% of 370,000 active | AID 652257, 2013;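 active means inhibition above about 21% made by adding two undisclosed values, limit read from the data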
Target sequence (Q99873 whole entry, looked up): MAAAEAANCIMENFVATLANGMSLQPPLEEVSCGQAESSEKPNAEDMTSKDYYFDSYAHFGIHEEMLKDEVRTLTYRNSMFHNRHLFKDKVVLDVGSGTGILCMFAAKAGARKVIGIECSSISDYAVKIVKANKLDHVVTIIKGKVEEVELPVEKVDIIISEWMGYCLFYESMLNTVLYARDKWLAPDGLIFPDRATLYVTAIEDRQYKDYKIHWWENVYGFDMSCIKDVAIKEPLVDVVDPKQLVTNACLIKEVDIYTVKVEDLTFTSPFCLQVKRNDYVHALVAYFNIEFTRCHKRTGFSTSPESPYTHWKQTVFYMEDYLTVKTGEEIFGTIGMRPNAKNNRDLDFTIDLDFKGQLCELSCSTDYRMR
PRMT1 confirm: PRMT1 methyltransferase inhibitors, confirmation, biochemical, fluorescence polarization, triplicate | shares compounds with PRMT1 inh | recombinant His-PRMT1, activity-based probe fluorescence polarization | inhibition, % at 2.79 µM | 42% of 3,300 active;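 active means mean inhibition across replicates above the hit cutoff derived for the earlier primary screen, cut at about 22% in these data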
Each line names hits and unclear results; the compound was inactive in the other large screens (follow-up assays come after a bar, where shown).

COC(=O)[C@]12C[C@H](CC(=O)N3CCOCC3)C(=O)N(Cc3cccc4ccccc34)C1=C[C@H](C1CCCC1)O[C@@H]2C	none (no result: RBBP9 inh, ABHD5-PLIN5 inh)
O=C(CCCCCN1C(=O)C2C3C=CC(C3)C2C1=O)Nc1ccc(Cl)cc1 (stereo not drawn)	none (no result: RBBP9 inh, ABHD5-PLIN5 inh)
CCOC(=O)N1C(=O)C[C@](Sc2ccc(OC)cc2)(C(=O)N2CCOCC2)[C@H]1c1ccc(OC)cc1	PRMT1 inh 47 (no result: RBBP9 inh, ABHD5-PLIN5 inh) | PRMT1 confirm 43
CCCOc1ccc(N2C(=O)CC(SCC(N)C(=O)OCC)C2=O)cc1 (stereo not drawn)	PRMT1 inh 27 (no result: RBBP9 inh) | PRMT1 confirm 23
CCOc1ccccc1NC(=O)/C=C/C(N)=O	PRMT1 inh 61 | PRMT1 confirm 47
O=c1c2cc(F)ccc2sn1-c1ccccc1Cl	PRMT1 inh 61 (no result: RBBP9 inh) | PRMT1 confirm 95
COc1ccc(-c2cc(C(=O)Nc3ccc(S(=O)(=O)Nc4ncccn4)cc3)c3ccccc3n2)cc1	none
CCOc1c(OC(C)=O)ccc(/C=C2\N=C(SCC)SC2=O)c1[N+](=O)[O-]	PRMT1 inh 27 | PRMT1 confirm inactive
Oc1ccccc1/C=N/NC(=S)NC1CC2CCC1C2 (stereo not drawn)	none
CCCC1C2CN(C(C)C)CC=C2C(C#N)=C(N)C1(C#N)C#N (stereo not drawn)	PRMT1 inh 70 | PRMT1 confirm 22
Cc1ccc(S(=O)(=O)SCCCSS(=O)(=O)c2ccc(C)cc2)cc1	PRMT1 inh 96 (no result: RBBP9 inh) | PRMT1 confirm 91
O=S(=O)(Nc1ccc(O)c(NS(=O)(=O)c2ccccc2)c1)c1ccccc1	PRMT1 inh 31 (no result: RBBP9 inh) | PRMT1 confirm inactive
CC(=O)c1c(N2CCN(C)CC2)nc(=S)n(Cc2ccccc2)c1C	PRMT1 inh 39 | PRMT1 confirm inactive
CC(=O)Nc1ccc(NC(=O)CSc2nnc(-c3ccco3)o2)cc1	none
OC1CCN(Cc2nc(Cc3ccccc3Cl)no2)CC1	none
Cc1ccc(Cn2cc(CN(C(C)(C)C)S(=O)(=O)c3ccc(F)cc3Br)nn2)cc1	none (no result: RBBP9 inh, ABHD5-PLIN5 inh)
Brc1ccc(-c2csc(N3CCNCC3)n2)cc1	none (no result: RBBP9 inh, ABHD5-PLIN5 inh)
CC(C)N(C(=O)c1nn(C)c2c1CSc1ccccc1-2)C1CCCCC1	PRMT1 inh 39.3 (no result: RBBP9 inh) | PRMT1 confirm inactive
N#C/C(=C\c1ccc2c(c1)OCO2)C(N)=S	PRMT1 inh 25 | PRMT1 confirm inactive
O=C(CN1C(=O)S/C(=C\c2cccs2)C1=O)Nc1ccc(O)cc1C(=O)O	PRMT1 inh 32 (no result: RBBP9 inh) | PRMT1 confirm inactive
O=C(CNC(=O)c1ccc(Br)cc1)NCC(=O)OCC(=O)c1ccc(F)cc1	none (no result: RBBP9 inh)
O=C(CCc1ccccc1)N[C@H]1[C@@H](OC(=O)C2CC2)CCC[C@@]12C(=O)N(Cc1ccccc1)c1ccccc12	none (no result: RBBP9 inh, ABHD5-PLIN5 inh)
Cc1ccc(S(=O)(=O)N2[C@H](CC(=O)c3cccc4ccccc34)OC[C@@H]2C(C)C)cc1	none (no result: RBBP9 inh)
Cc1ccc2nc(N(CCCN(C)C)C(=O)c3ccc(S(=O)(=O)N4CCc5ccccc5C4)cc3)sc2c1	none (no result: RBBP9 inh)
CC1(C)SCC(C(=O)O)N1C=O (stereo not drawn)	PRMT1 inh 26 | PRMT1 confirm inactive
CCN(CC)CCCNC(=O)CSc1nc2cccnc2n1C	none (no result: RBBP9 inh, ABHD5-PLIN5 inh)
CCOC(=O)CSC(=S)NC(=O)c1ccc(OC)cc1	PRMT1 inh 27 | PRMT1 confirm 100
COc1ccc(S(=O)(=O)Cc2ccc(C(=O)NCc3ccccn3)o2)cc1	none
COC(=O)CN(C#N)c1nc(NCc2ccccc2)nc(OC)n1	PRMT1 inh 64 (no result: RBBP9 inh) | PRMT1 confirm inactive
COC(=O)CC1=C(c2ccc([N+](=O)[O-])cc2)CCC1=O	PRMT1 inh 60 (no result: RBBP9 inh) | PRMT1 confirm inactive
C=C1C(=O)O[C@H]2C[C@]3(C)C([C@@H](OC(=O)/C(C)=C/C)[C@H]12)[C@](C)(O)CC[C@H]3O (stereo partly drawn)	none (no result: RBBP9 inh)
CCOC(=O)C1=CCC(c2ccccc2)N(S(C)(=O)=O)C1 (stereo not drawn)	none (no result: RBBP9 inh, ABHD5-PLIN5 inh)
CC1(C)CC(=O)N(CC(=O)N2CCN(c3cccc(C(F)(F)F)c3)CC2)c2ccccc2S1(=O)=O	none (no result: RBBP9 inh, ABHD5-PLIN5 inh)
Nc1nc(C(=O)N2CCOCC2)nn1S(=O)(=O)c1ccc(Cl)cc1	none
